From ChEMBL document CHEMBL1131322, “Simultaneous measurement of nineteen binding constants of peptides to vancomycin using affinity capillary electrophoresis-mass spectrometry” (J Med Chem, 1998) come the findings set out here.

Square brackets hold non-standard residues; d marks the D form. Peptide text beside a SMILES is read from it. * marks the point of attachment. ξ: configuration not given here. Fmoc = O=C(OCC1c2ccccc2-c2ccccc21)*; ξV = CC(C)C(N)C(=O)O

Broadly, the Kd is the concentration at which binding is half-saturated. Low readings indicate a tighter complex, high ones a looser complex.

The nature of experiment [1]: Binding constant at vancomycin was measured using affinity capillary electrophoresis-UV. The procedure, abridged:
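Receptor-in-buffer mobility-shift ACE with UV detection was used, running individual ligands. Capillary was 30 cm effective length, 37 cm total length, at 20 kV. Kd was obtained by Scatchard analysis of mobility versus vancomycin concentration.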

Experiment [2] is described as follows: Binding constant at vancomycin was measured using affinity capillary electrophoresis-MS. The procedure, abridged:
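Mixture of Fmoc-DXYA (all-D) peptides plus Fmoc-G EOF marker injected together hydrodynamically (10 cm, 10 s) into an uncoated 50 cm capillary. Running buffer was 20 mM Tris-acetate pH 8.1 with 0–100 μM vancomycin, run at 400–500 V/cm. On-line ESI triple-quadrupole MS detected free peptide ions. Kd came from marker-corrected mobility shifts by Scatchard analysis.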

Regarding `CC[C@@H](C)[C@H](NC(=O)[C@H](CC(=O)O)NC(=O)OCC1c2ccccc2-c2ccccc21)C(=O)N[C@@H](Cc1ccc(O)cc1)C(=O)N[C@@H](C)C(=O)O`, the Kd in experiment [1] worked out at 19 µM; in experiment [2] it was 21 µM.

On to `C[C@H](NC(=O)[C@H](Cc1ccc(O)cc1)NC(=O)[C@H](CCC(N)=O)NC(=O)[C@H](CC(=O)O)NC(=O)OCC1c2ccccc2-c2ccccc21)C(=O)O` (Fmoc-DQYA-OH), for which the Kd is 14 µM in experiment [1] and 15 µM in experiment [2].

As to `C[C@H](NC(=O)[C@H](Cc1ccc(O)cc1)NC(=O)[C@@H]1CCCN1C(=O)[C@H](CC(=O)O)NC(=O)OCC1c2ccccc2-c2ccccc21)C(=O)O` (Fmoc-DPYA-OH), the equilibrium dissociation constant (Kd) was 14 µM in experiment [1] and 16 µM in experiment [2].

`C[C@H](NC(=O)[C@H](Cc1ccc(O)cc1)NC(=O)[C@H](CCCN=C(N)N)NC(=O)[C@H](CC(=O)O)NC(=O)OCC1c2ccccc2-c2ccccc21)C(=O)O` (Fmoc-DRYA-OH): the Kd in experiment [1] came out at 13 µM; in experiment [2] it was 11 µM.

Consider `C[C@H](NC(=O)[C@H](Cc1ccc(O)cc1)NC(=O)[C@H](CO)NC(=O)[C@H](CC(=O)O)NC(=O)OCC1c2ccccc2-c2ccccc21)C(=O)O` (Fmoc-DSYA-OH), for which the Kd in experiment [1] is 13 µM; in experiment [2], 14 µM.

On to `CC(C)C(NC(=O)[C@H](CC(=O)O)NC(=O)OCC1c2ccccc2-c2ccccc21)C(=O)N[C@@H](Cc1ccc(O)cc1)C(=O)N[C@@H](C)C(=O)O` (stereo partly drawn) (Fmoc-D[ξV]YA-OH), for which the Kd in experiment [1] came to 12 µM; in experiment [2] it was 10 µM.

Turning to `C[C@H](NC(=O)[C@H](Cc1ccc(O)cc1)NC(=O)[C@H](CC(=O)O)NC(=O)[C@H](CC(=O)O)NC(=O)OCC1c2ccccc2-c2ccccc21)C(=O)O` (Fmoc-DDYA-OH), the dissociation constant (Kd) is 7.2 µM in experiment [1] and 6.6 µM in experiment [2].

In the case of `C[C@H](NC(=O)[C@H](Cc1ccc(O)cc1)NC(=O)[C@H](Cc1ccc(O)cc1)NC(=O)[C@H](CC(=O)O)NC(=O)OCC1c2ccccc2-c2ccccc21)C(=O)O` (Fmoc-DYYA-OH), the Kd was determined as 6.8 µM in experiment [1] and 7.4 µM in experiment [2].

As for `C[C@H](NC(=O)[C@H](Cc1ccc(O)cc1)NC(=O)[C@H](Cc1c[nH]c2ccccc12)NC(=O)[C@H](CC(=O)O)NC(=O)OCC1c2ccccc2-c2ccccc21)C(=O)O` (Fmoc-DWYA-OH), the Kd was found to be 14 µM in experiment [1] and 12 µM in experiment [2].

As to `C[C@H](NC(=O)[C@H](Cc1ccc(O)cc1)NC(=O)[C@H](C)NC(=O)[C@H](CC(=O)O)NC(=O)OCC1c2ccccc2-c2ccccc21)C(=O)O` (Fmoc-DAYA-OH), the values for the Kd in experiment [1] and in experiment [2] were 7.2 µM and 8.2 µM, respectively.

`CC(C)C[C@H](NC(=O)[C@H](CC(=O)O)NC(=O)OCC1c2ccccc2-c2ccccc21)C(=O)N[C@@H](Cc1ccc(O)cc1)C(=O)N[C@@H](C)C(=O)O` (Fmoc-DLYA-OH): the Kd in experiment [1] is 5.6 µM; in experiment [2], 5.1 µM.

`C[C@H](NC(=O)[C@H](Cc1ccc(O)cc1)NC(=O)[C@H](Cc1ccccc1)NC(=O)[C@H](CC(=O)O)NC(=O)OCC1c2ccccc2-c2ccccc21)C(=O)O` (Fmoc-DFYA-OH): the Kd is 9.6 µM in experiment [1] and 8.9 µM in experiment [2].

Turning to `C[C@H](NC(=O)[C@H](Cc1ccc(O)cc1)NC(=O)CNC(=O)[C@H](CC(=O)O)NC(=O)OCC1c2ccccc2-c2ccccc21)C(=O)O` (Fmoc-DGYA-OH), the Kd in experiment [1] is 18 µM; in experiment [2], 21 µM.

Take `C[C@H](NC(=O)[C@H](Cc1ccc(O)cc1)NC(=O)[C@H](Cc1c[nH]cn1)NC(=O)[C@H](CC(=O)O)NC(=O)OCC1c2ccccc2-c2ccccc21)C(=O)O` (Fmoc-DHYA-OH): the Kd turned out to be 7.1 µM in experiment [1] and 8.2 µM in experiment [2].

As to `C[C@H](NC(=O)[C@H](Cc1ccc(O)cc1)NC(=O)[C@@H](NC(=O)[C@H](CC(=O)O)NC(=O)OCC1c2ccccc2-c2ccccc21)[C@H](C)O)C(=O)O`, the results for the Kd in experiment [1] and in experiment [2] were 21 µM and 24 µM, respectively.

In the case of `C[C@H](NC(=O)[C@H](Cc1ccc(O)cc1)NC(=O)[C@H](CCC(=O)O)NC(=O)[C@H](CC(=O)O)NC(=O)OCC1c2ccccc2-c2ccccc21)C(=O)O` (Fmoc-DEYA-OH), the results for the Kd in experiment [1] and in experiment [2] were 10 µM and 8.5 µM, respectively.

As for `CSCC[C@H](NC(=O)[C@H](CC(=O)O)NC(=O)OCC1c2ccccc2-c2ccccc21)C(=O)N[C@@H](Cc1ccc(O)cc1)C(=O)N[C@@H](C)C(=O)O` (Fmoc-DMYA-OH), the Kd is 7.1 µM in experiment [1] and 7.6 µM in experiment [2].

On to `C[C@H](NC(=O)[C@H](Cc1ccc(O)cc1)NC(=O)[C@H](CC(N)=O)NC(=O)[C@H](CC(=O)O)NC(=O)OCC1c2ccccc2-c2ccccc21)C(=O)O` (Fmoc-DNYA-OH), for which the results for the Kd in experiment [1] and in experiment [2] were 11 µM and 12 µM, respectively.

Consider `C[C@H](NC(=O)[C@H](Cc1ccc(O)cc1)NC(=O)[C@H](CCCCN)NC(=O)[C@H](CC(=O)O)NC(=O)OCC1c2ccccc2-c2ccccc21)C(=O)O` (Fmoc-DKYA-OH), for which the Kd in experiment [1] was determined as 13 µM; in experiment [2] it was 12 µM.
